NR2E3 ag-1 – human photoreceptor-specific nuclear receptor agonism; inhibition of corepressor binding, % at 3.98 µM; CHO-S Gal4-NCOR/VP16-NR2E3 two-hybrid, luciferase; actives 0.35% (n = 360,000);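 active means inhibition above the mean of all tested compounds plus 3 SD, cut at about 70% in these data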;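 further: higher means lower luciferase signal from less NR2E3 corepressor binding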
Target sequence (Q9Y5X4 whole entry, looked up, the tested form may be a part): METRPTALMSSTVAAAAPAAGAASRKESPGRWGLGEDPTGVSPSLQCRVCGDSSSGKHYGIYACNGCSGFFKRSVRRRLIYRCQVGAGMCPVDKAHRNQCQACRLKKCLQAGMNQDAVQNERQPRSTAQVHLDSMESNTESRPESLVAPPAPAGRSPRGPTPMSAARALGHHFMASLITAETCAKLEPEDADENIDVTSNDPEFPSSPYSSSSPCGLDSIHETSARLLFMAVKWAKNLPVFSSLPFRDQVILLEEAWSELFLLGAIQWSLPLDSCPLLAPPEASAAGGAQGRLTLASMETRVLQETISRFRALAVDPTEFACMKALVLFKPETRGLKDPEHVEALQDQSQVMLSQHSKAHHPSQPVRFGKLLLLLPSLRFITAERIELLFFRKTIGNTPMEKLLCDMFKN
GAA850 FXN act – increases GAA850 frataxin promoter reporter activity. actives 0.56% (n = 360,000). AID 540364. activation, % at 6 µM. HEK293 lucGAA850 FXN promoter luciferase reporter, 24 h; percent of 10 µM SAHA response;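 active means activation above the average of all compounds screened plus 3 SD, cutoff fixed separately per campaign, cut at about 7.5% in these data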
T cell modulator – T cell immune modulators affecting CD8 T cell-vesicle binding. 2C CD8+ T cell-vesicle binding, flow cytometry; hits give low values. response (vesicle binding), % at 7 µM. actives 0.068% (n = 330,000);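 active means response, share of CD8 T cells binding vesicles, and their 90th percentile fluorescence all below set limits, cut at about 80% in these data, passing the limit was not always enough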;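 further: values below 100% mean blocked vesicle binding to the CD8+ T cells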
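Incubation: binding step 1.5 h, 37 °C, antibody labelling 20 min, ice; system: murine 2C transgenic CD8+ T lymphocytes; technique: cytometric PE anti-B7-1 and Alexa647 anti-CD8 signals after 1% paraformaldehyde fixation; also added: QL9-charged Drosophila Ld/ICAM-1/B7-1 vesicles; control set: naked versus QL9-loaded vesicles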
NR2E3 ag-2 – NR2E3 (human) agonism. Q9Y5X4. GST-NR2E3/biotin-RetCOR TR-FRET, 1536-well. inhibition of corepressor binding, % at 4.78 µM. actives 0.12% (n = 320,000). AID 2300;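 active means percent inhibition above the cutoff of mean plus 3 SD of all tested compounds, set per screening campaign, cut at about 20% in these data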
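System: GST-NR2E3 and biotin-RetCOR proteins; probe or stimulus: 7 nM biotin-RetCOR; doses: compound at 4.8 µM, single dose; schedule: Compound–protein incubation for 5 h at 4 °C; detection: time-resolved FRET; read-out: percent inhibition; controls: biotin wells as high control, 0.6% DMSO wells as low control; format: 1536-well plates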
Myeloid diff MLP – myeloid differentiation induction. ER-HoxA9 myeloid progenitors, lysozyme-GFP differentiation, flow cytometry. calls only at 10 µM. actives 1% (n = 360,000). AID 624256;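 active means normalized GFP-positive differentiation at or above the plate's own cutoff, the solvent-only control mean plus 3 SD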;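 further: cells exposed to compound for four days before flow analysis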
Myeloid diff – compounds promoting myeloid differentiation; shares compounds with Myeloid diff MLP; ER-HoxA9 myeloid progenitors, GFP/Mac1 double-positive flow; calls only; actives 2% (n = 2,300); AID 651706;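 active means share of green or green-and-red cells above 9 and 9% in run 1 or 4 and 3% in run 2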
GFP autofluor – flagged as fluorescent in myeloid differentiation counter-screen. shares compounds with Myeloid diff MLP. ER-HoxA9 myeloid progenitors, no estrogen, GFP autofluorescence flow cytometry; vehicle wells 0%, positive control 100%. fluorescence response, % (test concentration not listed). actives 7.4% (n = 2,300). AID 651707;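 active means over 5% cells positive for green fluorescent reporter, or over 2% positive for both it and APC stain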
Numbers stand for hits; i = inactive; ? = inconclusive; nt = no result given; + = active, no number. The list is not random: actives were taken first. Their share in the collection is about 2%.

SMILES	NR2E3 ag-1	GAA850 FXN act	T cell modulator	NR2E3 ag-2	Myeloid diff MLP	Myeloid diff	GFP autofluor
CCOC(=O)c1c(C)[nH]c(C(=O)C(C)Cl)c1C (configuration not stated)	i	i	i	i	i	nt	nt
Cc1ccc2c(c1)C1CN(C)CCC1N2S(=O)(=O)c1ccccc1F (configuration not stated)	i	i	i	i	i	nt	nt
CC(=O)N1CCc2cc(S(=O)(=O)NCCC(=O)Nc3ccc4c(c3)OCCO4)ccc21	i	i	i	i	i	i	i
CC(C)n1c(-c2ccccc2F)n[nH]c1=S	i	i	i	i	i	i	85
COC(=O)c1cn(NC(=O)c2ccc([N+](=O)[O-])cc2Cl)c(=O)c2ccccc12	i	i	i	i	+	i	i
CCOc1ccc(NS(=O)(=O)c2ccc(NS(=O)(=O)c3ccccc3)cc2)cc1	i	i	i	i	i	i	i
Cc1ccc(S(=O)(=O)N2CCCCC2)cc1NC(=O)CSc1ncnc2ccccc12	i	i	i	i	i	nt	nt
CCCc1cc(C(=O)Nc2cccc(-c3nn[nH]n3)c2)sc1C	i	i	nt	nt	i	nt	nt
CN1CCN(Cc2nc(Cc3ccccc3)no2)CC1c1ccccc1 (configuration not stated)	i	i	i	i	i	i	i
Cc1ccc(Cc2c(-c3ccc(Cl)cc3)nc3c(C)cc(Br)cn23)cc1	i	nt	nt	nt	i	nt	nt
CCc1nc2c(OCc3ccc(C(F)(F)F)cc3)cccn2c1N(C=O)Cc1ccc(OC)cc1	i	i	nt	nt	i	nt	nt
CCCCCC(C)NC(=O)c1cc(S(=O)(=O)N2CCCCC2)ccc1N1CCOCC1 (configuration not stated)	i	i	i	i	i	nt	nt
Nc1c(Cl)cc2c(c1Oc1ccccc1)C(=O)c1ccccc1C2=O	i	i	i	i	+	i	i
OCCn1c(-c2ccc(F)cc2)csc1=Nc1ccccc1	i	i	i	i	i	nt	nt
CCOC(=O)Nc1sc2c(c1C(=O)OCC)CCC2	i	i	i	i	i	nt	nt
CC(C)[C@H](NS(=O)(=O)c1ccccc1)C(=O)OCC(=O)N1N=C(c2ccc(Cl)cc2)CC1c1ccco1 (some centres not stated)	i	i	i	i	i	i	i
COc1ccccc1CNC(=O)COC(=O)Cn1cnc2c1c(=O)n(C)c(=O)n2C	i	i	nt	nt	i	nt	nt
COC(=O)c1ccc(Cn2c(C)c(C(=O)NCc3cccs3)sc2=O)o1	i	i	nt	nt	i	nt	nt
Cc1csc(SCc2nnc(-c3ccccc3Br)o2)n1	i	i	i	i	i	i	i
CN(C)CCN(C(=O)c1ccccc1Cl)c1nc2c(Cl)cccc2s1	i	i	i	i	+	i	i
CC1(C)ON=C(c2ccc(C(F)(F)F)cc2)NC1=O	i	i	nt	nt	i	nt	nt
CCN1C(=O)CC(NCc2ccc(S(N)(=O)=O)cc2)C1=O (configuration not stated)	i	i	i	i	i	nt	nt
Nc1ccn([C@@H]2O[C@H](C(=O)Nc3ccc(C(=O)N4CCCCC4)cc3)[C@@H](O)[C@H]2O)c(=O)n1	i	nt	nt	nt	i	nt	nt
Cc1cc(OCC(=O)OCC(=O)Nc2ccc(Cl)cn2)ccc1Cl	i	i	i	i	i	nt	nt
CCC(=O)Nc1cccc(C(=O)/C=C/c2cccs2)c1	i	i	i	i	i	nt	nt
SMILES	NR2E3 ag-1	GAA850 FXN act	T cell modulator	NR2E3 ag-2	Myeloid diff MLP	Myeloid diff	GFP autofluor
Cc1ccccc1C=Nc1ccccc1C(N)=O	i	i	i	i	?	nt	nt
CC(O)CNc1nc(N)[nH]c(=O)c1N=Nc1ccccc1 (configuration not stated)	i	i	nt	nt	i	nt	nt
CN(CC(=O)Nc1ccc(Cl)cc1)CC(=O)Nc1sc2c(c1C(N)=O)CCC2	i	i	nt	nt	i	nt	nt
O=[N+]([O-])c1cc(-c2ccc(C(=S)N3CCOCC3)o2)ccc1Cl	i	i	i	i	+	i	i
O=C1NC[C@H](CCCCN2C[C@H](Cc3ccc(O)cc3)N(CCc3ccccc3)C(=O)C2=O)N(CC2CCCCC2)C1=O	i	nt	nt	nt	i	nt	nt
C=CCN1C(=O)C2(NNc3ccccc3O2)c2ccccc21 (configuration not stated)	i	i	i	i	i	i	95
O=C(CN1C(=O)C2CCCCC2C1=O)N1CCN(c2ccccc2)CC1 (configuration not stated)	i	i	i	i	i	nt	nt
COc1ccc2cnn(CCOc3cc(C)ccc3C(C)C)c(=O)c2c1OC	i	i	i	i	+	i	i
Cc1ccc(/C=[N+](/C)[O-])cc1	i	i	i	i	i	i	i
Cc1cc(C)nc(NC(=O)/C=C/c2cccs2)c1	i	i	i	i	i	nt	nt
O=C(/C=C/[C@H]1O[C@@H](n2ccc(=O)[nH]c2=O)[C@H](O)[C@@H]1O)NCc1cccc2ccccc12	i	nt	nt	nt	+	i	i
CCOC(=O)c1cc(-c2ccccc2)sc1NC(=S)Nc1cc(C)ccn1	i	i	i	i	+	i	i
CCc1ccc(OC(C)C(=O)N(Cc2ccco2)C2CCS(=O)(=O)C2)cc1 (configuration not stated)	i	i	i	i	i	nt	nt
C=CCNS(=O)(=O)NC(=O)C1=C(N2CCCC2)COC1=O	i	i	i	nt	i	nt	nt
O=C(NCCOc1ccccc1)C1C(=O)Nc2ccccc2C(=O)N1C1CCCCC1 (configuration not stated)	nt	nt	nt	nt	i	nt	nt
CCCCCCCCN1C(=O)[C@H](CC(=O)N2CCN(C(=O)OCC)CC2)C[C@@]2(C(=O)OC)CCCCC=C12	i	nt	nt	nt	i	nt	nt
Cc1cc2nc(/N=C(\N)NC(=O)C(C)C)nc(C)c2cc1C	i	i	i	i	i	i	i
COc1ccc(CN(C)C[C@@H]2OCc3cnnn3CCCC(=O)N([C@H](C)CO)C[C@H]2C)cc1	i	i	nt	nt	i	nt	nt
O=[N+]([O-])c1cccc(-c2ccc(C(=S)N3CCOCC3)o2)c1	i	i	i	i	i	nt	nt
CSc1nc(Oc2ccc3ccccc3c2)c2sccc2n1	i	i	i	i	+	i	i
Cc1ccccc1-n1nc(C(=O)c2cccs2)cc(-c2nc3ccccc3[nH]2)c1=N	i	i	i	i	i	nt	nt
CC(=O)c1ccc(NS(=O)(=O)c2cccc(C(=O)Nc3ccccc3C(=O)O)c2)cc1	i	i	i	i	i	nt	nt
Cc1sc(NC(=O)c2ccccc2)c(C(c2ccccn2)N2CCN(CCO)CC2)c1C (configuration not stated)	i	i	i	i	i	i	i
NC(=O)CCC(NS(=O)(=O)c1ccc(Cl)cc1)C(=O)NCC1CCCCC1 (configuration not stated)	i	i	i	i	i	i	i
CNC[C@H](CC1CCCCC1)NC[C@H](CO)NCCc1cccc(C(F)(F)F)c1	i	i	i	i	+	i	i
CCOC(=O)/C=C1\SCC(=O)N1CC(=O)NC12CC3CC(CC(C3)C1)C2	i	i	i	i	+	i	i

Screening results (PubChem)
